The structures appear in SMILES notation. Active and inactive are the calls of the source. The calls are words filed in the database; no cut-off is given here.

For assay [1], the target named is Casein kinase I isoform delta (Homo sapiens) (UniProt P48730). Description: Inhibition of CK1delta Lys2 labeling site in human A-375 cells at 5 uM by KiNativ Profiling analysis relative to control. The class given is cell-based.
The test system of assay [2] is Tyrosine-protein kinase ABL1 (Homo sapiens), P00519 [T315I]. Description: Inhibition of phosphorylated ABL1 T315I mutant (unknown origin) at 1 uM by Ambit Kinomescan binding assay relative to control; values are per cent of control.
For assay [3], the system named is Receptor-type tyrosine-protein kinase FLT3 (Homo sapiens), P36888 [D835Y]. Description: Inhibition of FLT3 D835Y mutant (unknown origin) at 1 uM by Ambit Kinomescan binding assay relative to control; values are per cent of control.
Assay [4] concerns the target Activin receptor type-1-like (Homo sapiens) (UniProt P37023). Description: Inhibition of ACVRL1 (unknown origin) at 1 uM by Ambit Kinomescan binding assay relative to control.
Assay [5] addresses T1, Aurora kinase C (Homo sapiens) (UniProt Q9UQB9).
T1 sequence (whole entry): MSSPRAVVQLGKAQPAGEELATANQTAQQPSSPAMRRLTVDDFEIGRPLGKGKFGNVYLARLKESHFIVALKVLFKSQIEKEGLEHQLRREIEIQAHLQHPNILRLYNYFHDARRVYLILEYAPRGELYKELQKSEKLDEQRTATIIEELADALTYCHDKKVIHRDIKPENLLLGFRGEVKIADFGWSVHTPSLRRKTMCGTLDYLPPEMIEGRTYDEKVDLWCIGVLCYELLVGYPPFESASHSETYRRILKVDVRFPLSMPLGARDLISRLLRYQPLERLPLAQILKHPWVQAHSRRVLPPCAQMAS
Description: Inhibition of AURKC (unknown origin) at 1 uM by Ambit Kinomescan binding assay relative to control; values are per cent of control.

Assay [6] has as its target Serine/threonine-protein kinase B-raf (Homo sapiens, UniProt P15056). Description: Inhibition of BRAF Lys2 labeling site in human A-375 cells at 0.05 uM by KiNativ Profiling analysis relative to control. The class given is cell-based.
Assay [7] addresses Microtubule-associated serine/threonine-protein kinase 3 (Homo sapiens) (UniProt O60307). Description: Inhibition of MAST3 Lys2 labeling site in human A-375 cells at 5 uM by KiNativ Profiling analysis relative to control. In kind it is cell-based.
Assay [8] has as its system Tyrosine-protein kinase ABL1 (Homo sapiens), P00519 [Y253F]. Description: Inhibition of ABL1 Y253F mutant (unknown origin) at 10 uM by Ambit Kinomescan binding assay relative to control.
Assay [9] concerns the target Myosin light chain kinase, smooth muscle (Homo sapiens) (UniProt Q15746). Description: Inhibition of MYLK (unknown origin) at 10 uM by Ambit Kinomescan binding assay. Put shortly:
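In vitro ATP-site competition binding assay against a panel of over 420 kinases (KinomeScan), with compound tested at 10 or 1 μM.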

For assay [10], the target named is Cyclin-dependent kinase 11B (Homo sapiens) (UniProt P21127). Description: Inhibition of CDC2L1 (unknown origin) at 10 uM by Ambit Kinomescan binding assay relative to control; values are per cent of control.
Assay [11] can be described thus: Inhibition of KHS1 Lys2 labeling site in human A-375 cells at 0.05 uM by KiNativ Profiling analysis relative to control. The note with it: condition cancer.
Assay [12] addresses Casein kinase I isoform gamma-3 (Homo sapiens) (UniProt Q9Y6M4). Description: Inhibition of CSNK1G3 (unknown origin) at 10 uM by Ambit Kinomescan binding assay.
Assay [13] can be described thus: Inhibition of Wnk1/2/4 ACT labeling site in human Huh-7 cells at 1 uM by KiNativ Profiling analysis relative to control. The note with it: condition cancer.
Assay [14] concerns the target Tyrosine-protein kinase JAK1 (Homo sapiens) (UniProt P23458). Description: Inhibition of JAK1 domain2 Lys1 labeling site in human A-375 cells at 0.05 uM by KiNativ Profiling analysis relative to control. The class given is cell-based.
In assay [15] the target is Dual specificity mitogen-activated protein kinase kinase 1 (Homo sapiens) (UniProt Q02750). Description: Inhibition of MAP2K1 Lys2 labeling site harbouring DVKPSNILVNSR in human Huh-7 cell lysate at 1 uM by KiNativ Profiling analysis relative to control. The class given is subcellular.
Assay [16] concerns the target Phosphatidylinositol 4-kinase beta (Homo sapiens) (UniProt Q9UBF8). Description: Inhibition of PI4KB ATP labeling site harbouring VPHTQAVVLNSKDK in human Huh-7 cell lysate at 1 uM by KiNativ Profiling analysis relative to control. In kind it is subcellular.
Assay [17] has as its target T2, Serine/threonine-protein kinase Nek9 (Homo sapiens) (UniProt Q8TD19).
T2 sequence (whole entry): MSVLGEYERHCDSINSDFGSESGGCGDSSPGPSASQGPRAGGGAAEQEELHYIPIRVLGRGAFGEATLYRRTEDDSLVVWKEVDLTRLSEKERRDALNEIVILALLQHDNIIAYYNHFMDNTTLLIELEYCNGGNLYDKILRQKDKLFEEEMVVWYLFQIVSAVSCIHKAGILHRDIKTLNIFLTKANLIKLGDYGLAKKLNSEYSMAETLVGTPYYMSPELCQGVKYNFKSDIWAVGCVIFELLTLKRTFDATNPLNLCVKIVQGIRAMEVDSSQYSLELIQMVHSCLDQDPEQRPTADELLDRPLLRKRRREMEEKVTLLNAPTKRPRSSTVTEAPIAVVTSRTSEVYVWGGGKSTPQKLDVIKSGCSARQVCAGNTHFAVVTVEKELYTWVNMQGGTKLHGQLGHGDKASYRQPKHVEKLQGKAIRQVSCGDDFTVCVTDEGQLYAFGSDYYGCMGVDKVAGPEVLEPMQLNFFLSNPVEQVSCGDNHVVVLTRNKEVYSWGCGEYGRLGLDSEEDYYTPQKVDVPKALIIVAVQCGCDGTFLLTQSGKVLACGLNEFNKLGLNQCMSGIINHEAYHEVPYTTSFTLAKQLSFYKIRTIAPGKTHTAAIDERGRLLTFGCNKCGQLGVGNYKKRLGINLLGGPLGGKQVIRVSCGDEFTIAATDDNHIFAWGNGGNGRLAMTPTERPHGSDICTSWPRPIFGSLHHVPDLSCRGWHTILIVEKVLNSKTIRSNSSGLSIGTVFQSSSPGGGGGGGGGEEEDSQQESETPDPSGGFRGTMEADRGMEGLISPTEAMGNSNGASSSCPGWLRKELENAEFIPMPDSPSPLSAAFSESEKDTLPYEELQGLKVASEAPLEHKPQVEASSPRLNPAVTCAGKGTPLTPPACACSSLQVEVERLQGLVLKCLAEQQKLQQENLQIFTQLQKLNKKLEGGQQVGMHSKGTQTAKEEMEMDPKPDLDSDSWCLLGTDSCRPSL
Description: Inhibition of NEK9 Lys2 labeling site in human Huh-7 cell lysate at 1 uM by KiNativ Profiling analysis relative to control. In kind it is subcellular.

The target in assay [18] is Serine/threonine-protein kinase 38-like (Homo sapiens) (UniProt Q9Y2H1). Description: Inhibition of NDR2 Lys1 labeling site in human Huh-7 cell lysate at 1 uM by KiNativ Profiling analysis relative to control. The class given is subcellular.
Serine/threonine-protein kinase 38-like (Homo sapiens), sequence (Q9Y2H1 2-464 limits assumed): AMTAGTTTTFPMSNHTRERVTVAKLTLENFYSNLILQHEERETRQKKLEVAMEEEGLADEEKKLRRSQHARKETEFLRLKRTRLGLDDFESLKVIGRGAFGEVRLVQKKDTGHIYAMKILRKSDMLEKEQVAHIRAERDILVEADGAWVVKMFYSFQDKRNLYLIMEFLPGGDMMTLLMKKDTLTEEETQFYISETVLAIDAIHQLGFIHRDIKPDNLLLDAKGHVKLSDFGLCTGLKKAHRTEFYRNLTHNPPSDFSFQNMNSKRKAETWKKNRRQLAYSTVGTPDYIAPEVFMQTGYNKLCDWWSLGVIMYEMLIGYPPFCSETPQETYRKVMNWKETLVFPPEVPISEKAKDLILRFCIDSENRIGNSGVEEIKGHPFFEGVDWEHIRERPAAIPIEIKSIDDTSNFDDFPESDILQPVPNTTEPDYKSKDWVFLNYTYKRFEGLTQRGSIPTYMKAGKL

Tyrosine-protein kinase JAK1 (Homo sapiens), sequence (P23458 whole entry, the tested form may be a part): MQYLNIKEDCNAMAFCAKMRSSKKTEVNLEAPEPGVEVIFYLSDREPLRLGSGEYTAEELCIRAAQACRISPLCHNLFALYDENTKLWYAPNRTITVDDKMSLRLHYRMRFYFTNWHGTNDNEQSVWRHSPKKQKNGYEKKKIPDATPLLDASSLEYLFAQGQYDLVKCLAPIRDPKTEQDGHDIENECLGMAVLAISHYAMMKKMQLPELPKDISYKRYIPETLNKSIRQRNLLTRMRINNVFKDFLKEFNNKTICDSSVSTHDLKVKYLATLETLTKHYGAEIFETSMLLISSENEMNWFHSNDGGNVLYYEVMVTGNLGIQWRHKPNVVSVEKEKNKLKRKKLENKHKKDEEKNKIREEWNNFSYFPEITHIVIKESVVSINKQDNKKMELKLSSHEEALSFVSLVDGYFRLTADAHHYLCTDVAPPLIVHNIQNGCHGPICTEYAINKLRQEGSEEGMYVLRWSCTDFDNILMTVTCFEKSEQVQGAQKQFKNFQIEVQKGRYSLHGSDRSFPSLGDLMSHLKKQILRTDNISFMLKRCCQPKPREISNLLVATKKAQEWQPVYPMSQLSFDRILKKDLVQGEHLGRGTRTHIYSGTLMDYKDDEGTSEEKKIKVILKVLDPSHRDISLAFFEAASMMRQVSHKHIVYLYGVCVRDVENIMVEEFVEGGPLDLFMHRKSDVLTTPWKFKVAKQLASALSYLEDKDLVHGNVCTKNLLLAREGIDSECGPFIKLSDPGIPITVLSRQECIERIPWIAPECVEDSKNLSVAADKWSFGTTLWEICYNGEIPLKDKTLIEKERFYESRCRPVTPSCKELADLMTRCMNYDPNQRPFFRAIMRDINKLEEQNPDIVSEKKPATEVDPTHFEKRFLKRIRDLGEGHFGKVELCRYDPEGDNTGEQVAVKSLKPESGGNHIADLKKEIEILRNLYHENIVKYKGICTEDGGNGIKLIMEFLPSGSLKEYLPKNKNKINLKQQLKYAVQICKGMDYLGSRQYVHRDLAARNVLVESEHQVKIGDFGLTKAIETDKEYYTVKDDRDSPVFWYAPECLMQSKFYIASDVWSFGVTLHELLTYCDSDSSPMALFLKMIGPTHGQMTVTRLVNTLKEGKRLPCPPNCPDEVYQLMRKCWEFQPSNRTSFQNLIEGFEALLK
Serine/threonine-protein kinase B-raf, sequence (P15056 whole entry): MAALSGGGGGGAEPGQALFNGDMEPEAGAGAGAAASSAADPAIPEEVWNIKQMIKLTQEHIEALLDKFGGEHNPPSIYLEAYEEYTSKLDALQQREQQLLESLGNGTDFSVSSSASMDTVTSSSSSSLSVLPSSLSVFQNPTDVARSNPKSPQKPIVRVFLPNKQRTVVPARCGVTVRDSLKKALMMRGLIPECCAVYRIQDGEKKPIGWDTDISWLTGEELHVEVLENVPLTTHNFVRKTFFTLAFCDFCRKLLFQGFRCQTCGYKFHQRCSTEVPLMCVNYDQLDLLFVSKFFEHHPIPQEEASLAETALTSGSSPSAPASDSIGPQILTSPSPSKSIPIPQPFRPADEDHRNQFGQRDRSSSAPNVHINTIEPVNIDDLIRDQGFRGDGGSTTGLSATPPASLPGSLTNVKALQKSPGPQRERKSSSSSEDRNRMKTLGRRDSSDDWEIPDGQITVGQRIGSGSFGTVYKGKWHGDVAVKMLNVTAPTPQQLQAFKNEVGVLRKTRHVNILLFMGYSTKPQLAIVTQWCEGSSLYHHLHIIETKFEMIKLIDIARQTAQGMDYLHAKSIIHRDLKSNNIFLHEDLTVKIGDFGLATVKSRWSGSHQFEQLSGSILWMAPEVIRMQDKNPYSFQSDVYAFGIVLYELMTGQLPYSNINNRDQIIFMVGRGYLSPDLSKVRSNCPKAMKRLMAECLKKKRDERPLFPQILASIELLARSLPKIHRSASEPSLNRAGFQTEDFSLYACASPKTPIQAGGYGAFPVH
Myosin light chain kinase, smooth muscle (Homo sapiens), sequence (Q15746 whole entry): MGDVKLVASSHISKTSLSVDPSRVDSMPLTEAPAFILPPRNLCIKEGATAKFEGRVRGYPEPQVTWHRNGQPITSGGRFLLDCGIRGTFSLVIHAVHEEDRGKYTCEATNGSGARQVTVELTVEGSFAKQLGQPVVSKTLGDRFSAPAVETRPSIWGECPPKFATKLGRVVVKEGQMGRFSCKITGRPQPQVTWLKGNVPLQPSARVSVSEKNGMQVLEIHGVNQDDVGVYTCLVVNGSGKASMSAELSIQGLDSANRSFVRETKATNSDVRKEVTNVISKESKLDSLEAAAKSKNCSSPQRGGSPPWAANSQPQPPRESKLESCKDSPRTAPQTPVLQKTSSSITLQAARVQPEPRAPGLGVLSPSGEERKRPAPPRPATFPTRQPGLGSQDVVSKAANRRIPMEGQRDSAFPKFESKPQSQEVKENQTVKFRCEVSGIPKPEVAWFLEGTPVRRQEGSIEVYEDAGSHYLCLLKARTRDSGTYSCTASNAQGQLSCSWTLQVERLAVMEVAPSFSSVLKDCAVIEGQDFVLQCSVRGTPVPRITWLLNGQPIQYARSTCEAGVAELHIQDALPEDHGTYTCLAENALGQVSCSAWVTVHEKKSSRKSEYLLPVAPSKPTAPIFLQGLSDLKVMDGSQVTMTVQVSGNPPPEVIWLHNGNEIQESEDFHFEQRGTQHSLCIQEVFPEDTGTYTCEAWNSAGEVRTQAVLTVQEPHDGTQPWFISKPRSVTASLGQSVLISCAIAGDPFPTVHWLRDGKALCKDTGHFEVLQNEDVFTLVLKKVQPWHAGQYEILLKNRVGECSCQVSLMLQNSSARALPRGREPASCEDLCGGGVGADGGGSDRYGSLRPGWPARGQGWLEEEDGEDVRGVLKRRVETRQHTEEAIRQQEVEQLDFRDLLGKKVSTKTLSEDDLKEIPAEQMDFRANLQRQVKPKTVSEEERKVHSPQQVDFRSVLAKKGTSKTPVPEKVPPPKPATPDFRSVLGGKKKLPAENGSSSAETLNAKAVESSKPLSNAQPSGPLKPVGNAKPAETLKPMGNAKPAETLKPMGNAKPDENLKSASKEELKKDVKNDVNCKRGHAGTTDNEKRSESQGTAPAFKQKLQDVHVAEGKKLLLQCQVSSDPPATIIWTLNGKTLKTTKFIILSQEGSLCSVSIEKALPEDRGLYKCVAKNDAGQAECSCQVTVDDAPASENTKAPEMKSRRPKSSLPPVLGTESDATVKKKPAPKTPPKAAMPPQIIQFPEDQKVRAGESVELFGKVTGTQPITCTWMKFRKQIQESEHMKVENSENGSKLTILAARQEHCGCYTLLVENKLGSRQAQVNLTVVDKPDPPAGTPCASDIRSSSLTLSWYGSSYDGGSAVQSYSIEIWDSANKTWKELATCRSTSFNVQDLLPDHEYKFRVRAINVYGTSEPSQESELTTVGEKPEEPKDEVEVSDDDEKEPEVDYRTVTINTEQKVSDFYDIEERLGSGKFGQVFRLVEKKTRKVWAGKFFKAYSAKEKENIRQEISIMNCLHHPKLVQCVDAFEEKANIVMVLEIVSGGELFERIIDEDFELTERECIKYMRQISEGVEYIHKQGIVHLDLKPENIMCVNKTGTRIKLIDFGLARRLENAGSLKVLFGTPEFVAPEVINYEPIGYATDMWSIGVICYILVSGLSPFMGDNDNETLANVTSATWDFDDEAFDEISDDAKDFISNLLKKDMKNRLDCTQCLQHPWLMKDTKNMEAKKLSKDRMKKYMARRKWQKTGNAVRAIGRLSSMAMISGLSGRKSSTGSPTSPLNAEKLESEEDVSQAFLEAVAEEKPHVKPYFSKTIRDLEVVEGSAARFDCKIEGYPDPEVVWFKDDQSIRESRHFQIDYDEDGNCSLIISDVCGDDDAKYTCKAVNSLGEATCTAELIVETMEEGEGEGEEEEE
Casein kinase I isoform gamma-3 (Homo sapiens), sequence (Q9Y6M4 whole entry, looked up, canonical isoform): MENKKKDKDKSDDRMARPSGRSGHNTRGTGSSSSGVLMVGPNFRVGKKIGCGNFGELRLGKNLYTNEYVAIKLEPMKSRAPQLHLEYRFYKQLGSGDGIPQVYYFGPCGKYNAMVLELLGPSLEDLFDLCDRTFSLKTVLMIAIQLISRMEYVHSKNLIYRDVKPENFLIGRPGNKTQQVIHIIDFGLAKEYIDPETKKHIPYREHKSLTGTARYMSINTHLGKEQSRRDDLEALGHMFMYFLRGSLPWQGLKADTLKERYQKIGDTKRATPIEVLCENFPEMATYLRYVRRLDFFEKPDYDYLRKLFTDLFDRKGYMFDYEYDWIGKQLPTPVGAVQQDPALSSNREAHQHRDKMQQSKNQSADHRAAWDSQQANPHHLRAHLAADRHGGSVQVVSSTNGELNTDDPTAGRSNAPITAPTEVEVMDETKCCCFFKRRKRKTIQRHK

On to `CCN1CCN(Cc2ccc(NC(=O)c3ccc(C)c(/C=C/c4cnc5[nH]ccc5c4OC)c3)cc2C(F)(F)F)CC1`, for which the inhibition in [1] is 1.4%; in [4] it was 100%; in [6] it was 29.6%. Moreover, in assay [2], the percent of control stood at 5.4%. In addition, the results for the residual activity in assay [3] and in assay [5] were 6.8% and 34%, respectively.

As to `CCN1CCN(Cc2ccc(NC(=O)c3ccc(C)c(Oc4ccnc5[nH]ccc45)c3)cc2C(F)(F)F)CC1`, the inhibition in [7] came to 4.8%; in assay [8], 1.1%; in assay [14], 17.4%. The inhibition entry in assay [9] and in assay [12] was “inactive” in each case. Also, the percent of control in [10] came to 0.35%. Moreover, the inhibition at 0.05 µM in [11] is -15.4%. Also, in [13], the inhibition at 1 µM was 7.6%.

On to `CNc1cc(Oc2cc(C(=O)Nc3cc(N4CCN(C)CC4)cc(C(F)(F)F)c3)ccc2C)ncn1`, for which the inhibition is 15.6% in assay [15], 1.9% in assay [16], -3.1% in assay [17] and -6.7% in assay [18].

Values taken from ChEMBL document CHEMBL5696442, “Discovery of type II inhibitors of TGFβ-activated kinase 1 (TAK1) and mitogen-activated protein kinase kinase kinase kinase 2 (MAP4K2)” (J Med Chem, 2015).
